Assay [1] deals with Phosphodiesterase 3 (Homo sapiens) (UniProt Q14432+Q13370). As to the kind of experiment: Inhibition of [3H]cAMP binding to human phosphodiesterase 3 at 30 uM; Inactive. It counts as protein assay. The method, boiled down: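 Enzyme isolated from freshly collected human platelets. [3H]cAMP SPA kit assay, substrate at 200 nM (near Km under assay conditions). Compounds tested at 30 µM.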

Assay [2] addresses cGMP-specific 3',5'-cyclic phosphodiesterase (Homo sapiens) (UniProt O76074). The assay can be described thus: Inhibition of [3H]cGMP binding to human Phosphodiesterase 5 at 30 uM; Inactive.
Assay [3] concerns the target Phosphodiesterase 4 (Homo sapiens, UniProt P27815+Q08499+Q07343+Q08493). The assay can be described thus: Inhibition of [3H]cAMP binding to human lung Phosphodiesterase 4. It counts as protein assay.
The target of assay [4] is T1, 3',5'-cyclic-AMP phosphodiesterase 4D (Homo sapiens, UniProt Q08499). As to the kind of experiment: Inhibition of [3H]cAMP binding to recombinant human Phosphodiesterase 4D3 (PDE4D3) in baculovirus expression system.
For assay [5], the target named is T1, 3',5'-cyclic-AMP phosphodiesterase 4D. The assay can be described thus: Inhibition of [3H]cAMP binding to recombinant human Phosphodiesterase 4D5 (PDE4D5) in baculovirus expression system.
Assay [6] has as its target 3',5'-cyclic-AMP phosphodiesterase 4A (Homo sapiens, UniProt P27815). As to the kind of experiment: Inhibition of [3H]cAMP binding to recombinant human Phosphodiesterase 4AL (PDE4AL) in baculovirus expression system.
Assay [7] concerns the target T1, 3',5'-cyclic-AMP phosphodiesterase 4D. The assay can be described thus: Inhibition of [3H]cAMP binding to recombinant human Phosphodiesterase 4DE (PDE4DE) in baculovirus expression system.
Assay [8] concerns the target 3',5'-cyclic-AMP phosphodiesterase 4B (Homo sapiens, UniProt Q07343). The assay can be described thus: Inhibition of [3H]cAMP binding to recombinant human Phosphodiesterase 4BL (PDE4BL) in baculovirus expression system.

SMILES strings stand for the structures. Active and inactive are the calls of the source. The rule behind the calls is not given here.

T1 sequence (Q08499 whole entry): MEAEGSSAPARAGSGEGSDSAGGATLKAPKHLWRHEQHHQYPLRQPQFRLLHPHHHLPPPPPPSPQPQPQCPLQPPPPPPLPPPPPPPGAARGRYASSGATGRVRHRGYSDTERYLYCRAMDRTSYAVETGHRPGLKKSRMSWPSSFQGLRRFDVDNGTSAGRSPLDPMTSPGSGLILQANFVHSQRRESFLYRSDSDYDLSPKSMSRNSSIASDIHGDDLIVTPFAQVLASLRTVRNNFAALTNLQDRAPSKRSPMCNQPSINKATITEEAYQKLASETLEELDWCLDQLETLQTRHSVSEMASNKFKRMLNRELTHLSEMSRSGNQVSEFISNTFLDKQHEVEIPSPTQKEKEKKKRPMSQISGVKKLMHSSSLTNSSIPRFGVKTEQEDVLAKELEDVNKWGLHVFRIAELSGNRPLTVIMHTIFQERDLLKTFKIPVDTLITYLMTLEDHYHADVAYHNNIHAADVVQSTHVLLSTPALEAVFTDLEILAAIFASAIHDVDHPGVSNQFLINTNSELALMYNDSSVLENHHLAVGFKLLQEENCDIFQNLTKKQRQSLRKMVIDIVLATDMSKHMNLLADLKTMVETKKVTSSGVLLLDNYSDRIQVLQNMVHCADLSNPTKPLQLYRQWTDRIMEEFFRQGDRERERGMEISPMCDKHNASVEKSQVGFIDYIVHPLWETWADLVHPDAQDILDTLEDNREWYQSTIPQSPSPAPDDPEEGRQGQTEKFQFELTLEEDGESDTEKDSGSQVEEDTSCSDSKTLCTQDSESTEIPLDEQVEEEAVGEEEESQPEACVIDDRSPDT
Chain of 3',5'-cyclic-AMP phosphodiesterase 4A (P27815 whole entry): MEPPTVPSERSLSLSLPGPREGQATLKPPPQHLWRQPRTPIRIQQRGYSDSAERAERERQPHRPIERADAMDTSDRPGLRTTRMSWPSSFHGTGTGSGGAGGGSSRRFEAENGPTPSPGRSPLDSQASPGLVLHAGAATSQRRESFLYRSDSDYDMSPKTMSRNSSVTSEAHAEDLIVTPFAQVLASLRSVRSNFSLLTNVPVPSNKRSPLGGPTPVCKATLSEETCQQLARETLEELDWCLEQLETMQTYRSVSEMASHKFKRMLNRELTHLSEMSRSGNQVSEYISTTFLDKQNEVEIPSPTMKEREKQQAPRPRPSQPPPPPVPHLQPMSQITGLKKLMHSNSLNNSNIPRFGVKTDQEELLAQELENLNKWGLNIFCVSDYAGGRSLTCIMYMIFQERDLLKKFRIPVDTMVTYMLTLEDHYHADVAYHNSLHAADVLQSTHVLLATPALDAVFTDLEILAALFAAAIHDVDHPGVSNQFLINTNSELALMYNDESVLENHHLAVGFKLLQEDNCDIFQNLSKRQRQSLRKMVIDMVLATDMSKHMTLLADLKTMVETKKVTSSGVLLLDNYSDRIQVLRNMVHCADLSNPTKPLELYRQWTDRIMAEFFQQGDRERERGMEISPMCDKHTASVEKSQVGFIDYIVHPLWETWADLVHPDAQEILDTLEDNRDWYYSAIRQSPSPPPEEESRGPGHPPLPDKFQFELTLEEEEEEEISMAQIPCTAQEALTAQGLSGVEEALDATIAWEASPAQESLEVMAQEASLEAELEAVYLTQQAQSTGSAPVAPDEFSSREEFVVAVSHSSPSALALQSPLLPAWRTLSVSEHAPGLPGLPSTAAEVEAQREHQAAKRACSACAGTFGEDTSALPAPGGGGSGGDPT
Chain of 3',5'-cyclic-AMP phosphodiesterase 4B (Q07343 whole entry): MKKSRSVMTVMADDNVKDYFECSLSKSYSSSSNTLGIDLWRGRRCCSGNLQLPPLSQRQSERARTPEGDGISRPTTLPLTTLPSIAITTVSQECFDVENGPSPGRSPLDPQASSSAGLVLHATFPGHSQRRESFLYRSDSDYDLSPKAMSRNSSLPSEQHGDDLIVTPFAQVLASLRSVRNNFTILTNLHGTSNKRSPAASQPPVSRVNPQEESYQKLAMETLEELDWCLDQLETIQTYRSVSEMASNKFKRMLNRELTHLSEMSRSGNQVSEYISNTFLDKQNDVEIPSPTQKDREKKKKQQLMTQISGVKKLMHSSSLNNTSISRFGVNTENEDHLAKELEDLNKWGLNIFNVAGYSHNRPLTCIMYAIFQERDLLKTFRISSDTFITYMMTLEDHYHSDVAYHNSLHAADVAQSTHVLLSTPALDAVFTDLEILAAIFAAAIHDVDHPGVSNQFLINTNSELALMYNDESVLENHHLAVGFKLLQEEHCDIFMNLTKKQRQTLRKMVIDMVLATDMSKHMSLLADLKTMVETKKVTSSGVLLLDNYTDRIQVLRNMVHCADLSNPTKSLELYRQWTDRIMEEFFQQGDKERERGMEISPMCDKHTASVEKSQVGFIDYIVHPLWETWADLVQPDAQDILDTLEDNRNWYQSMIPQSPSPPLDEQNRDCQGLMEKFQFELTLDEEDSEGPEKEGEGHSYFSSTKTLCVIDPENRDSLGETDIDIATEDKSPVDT

Take `COc1ccc(Cn2cnc(N)c3nc(C(C)(C)COc4ccc(C(N)=O)cc4)nc2-3)cc1OC1CCCC1`: the Effect result in assay [1] and in assay [2] was “inactive” in each case. Besides, the Ki (as a rule, the equilibrium dissociation constant of an inhibitor or competing ligand from its target) in assay [3] was 0.025 µM; in assay [4] it was 0.008 µM; in assay [5], 0.0049 µM; in assay [6] it was 0.155 µM; in assay [7], 0.312 µM; in assay [8], 0.0076 µM.

For the compound `CCNc1ncn(Cc2ccc(OC)c(OC3CCCC3)c2)c2nc(C(C)C)nc1-2`, the Effect entry in assay [1] and in assay [2] was “inactive” throughout. The Ki in assay [3] was 0.436 µM; in assay [4] it was 0.172 µM; in assay [5] it was 0.141 µM; in assay [6] it was 3.9 µM; in assay [7] it was 2.89 µM; in assay [8] it was 0.27 µM.

Regarding `COC(=O)c1ccc(OCC(C)(C)c2nc3c(N)ncn(Cc4ccc(OC)c(OC5CCCC5)c4)c-3n2)cc1`, the Effect entry in assay [1] and in assay [2] was “inactive” each time. Besides, the Ki in assay [3] was found to be 0.0093 µM; in assay [4], 0.003 µM; in assay [5] it was 0.0055 µM; in assay [6] it was 0.103 µM; in assay [7], 0.246 µM; in assay [8] it was 0.0052 µM.

Turning to `CC1CC(=O)NN=C1c1ccc(-n2ccnc2)cc1` (stereo not given) [CI-930], the Ki in assay [4], in assay [5], in assay [6], in assay [7] and in assay [8] was over 50 µM throughout.

As for `COc1ccc(Cn2cnc(N)c3nc(C(C)(C)COc4ccc(C(=O)O)cc4)nc2-3)cc1OC1CCCC1`, the Effect result in assay [1] and in assay [2] was “inactive” each time. Also, the Ki in assay [3] was 5.23 µM; in assay [4] it was 4.3 µM; in assay [5], over 50 µM; in assay [6] it was over 50 µM; in assay [7], over 50 µM; in assay [8], over 50 µM.

For `COc1cccc(OC[C@H](C)c2nc3c(N)ncn(Cc4ccc(OC)c(OC5CCCC5)c4)c-3n2)c1`, the Effect result in assay [1] and in assay [2] was “inactive” each time. Besides, the Ki in assay [3] came out at 1.47 µM; in assay [4], 0.493 µM; in assay [5], 0.322 µM; in assay [6], 5.2 µM; in assay [7] it was 5.05 µM; in assay [8] it was 0.43 µM.
